Test results as given in ChEMBL document CHEMBL2010764, “Novel alkynylphosphonate analogue of calcitriol with potent antiproliferative effects in cancer cells and lack of calcemic activity” (ACS Med Chem Lett, 2011).
pIC50: −log10 of the molar value. Active and inactive are the calls of the source. The rule behind the calls is not given here.

How the values were obtained:
Mus musculus [1] = assay: Toxicity in CF1 mouse assessed as morphological alterations in liver at 5 to 20 ug/kg, ip qd for 5 days measured after 15 days; assay type: organism-based; conditions: in vivo, 360 h
Procedure, shortened: (§1)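 Mice dosed intraperitoneally once daily for 5 days at 5 or 20 μg/kg in isopropanol vehicle. Liver, duodenum, lungs and kidneys were inspected visually for macroscopic morphological alterations after treatment.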

Mus musculus [2] = assay: Toxicity in CF1 mouse assessed as morphological alterations in kidney at 5 to 20 ug/kg, ip qd for 5 days measured after 15 days; assay type: organism-based; conditions: in vivo, 360 h; procedure, shortened: as §1
Mus musculus [3] = assay: Toxicity in CF1 mouse assessed as morphological alterations in lung at 5 to 20 ug/kg, ip qd for 5 days measured after 15 days; assay type: organism-based; conditions: in vivo, 360 h; procedure, shortened: as §1
T98G [4] = assay: Antiproliferative activity against human T98G cells harboring scrambled shRNA assessed as decrease in cell number at 10 nM after 72 hrs by WST assay; assay type: functional, cell-based
Procedure, shortened: (§2)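 T98G cells transfected with VDR-silencing shRNA plasmid or scrambled shRNA plasmid. 48 h after transfection, treated with 10 nM agent or vehicle, then counted 72 h after treatment. Triplicate wells, three independent experiments; mean ± SE. VDR knockdown was checked on lysates taken 48 h after transfection with 2 or 4 μg plasmid.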

Mus musculus [5] = assay: Toxicity in CF1 mouse assessed as mortality at 20 ug/kg, ip qd for 5 days; assay type: organism-based; conditions: in vivo, 0.02 mg/kg, 120 h
Procedure, shortened: (§3)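 Mice in three groups (n = 5/group) received daily intraperitoneal injections of test agent, calcitriol, or isopropanol vehicle at 5 or 20 μg/kg body weight for 5 days. Survival was followed through the examination period, with blood sampled before dosing and at 24, 48, 72 and 96 h for plasma calcium (Arsenazo III absorbance). Liver, duodenum, lungs and kidneys were inspected macroscopically.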

Mus musculus [6] = assay: Hypercalcemic activity in CF1 mouse assessed as increase in plasma calcium level at 20 ug/kg, ip qd for 5 days measured after 96 hrs; assay type: functional, organism-based
Procedure, shortened: (§4)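 Mice (n = 5/group) received daily intraperitoneal injections of agent or isopropanol vehicle at 5 or 20 μg/kg body weight for 5 days. Blood was taken before dosing (0 h) and at 24, 48, 72 and 96 h. Plasma calcium was read by Arsenazo III absorbance. Means ± SE; experiment repeated twice.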

T98G [7] = assay: Antiproliferative activity against human T98G cells harboring plasmid silencing VDR assessed as decrease in cell number at 10 nM after 72 hrs by WST assay; assay type: functional, cell-based; procedure, shortened: as §2
[8] = Antiproliferative activity against human HN12 cells assessed as decrease in cell number after 72 hrs by WST assay; assay type: functional, cell-based; conditions: HN12, 72 h
SVEC vGPCR (Mouse) = assay: Antiproliferative activity against mouse SVEC vGPCR cells assessed as decrease in cell number after 72 hrs by WST assay
T47D = assay: Antiproliferative activity against human T47D cells assessed as decrease in cell number after 72 hrs by WST assay; assay type: functional, cell-based
[9] = Antiproliferative activity against mouse LM05e cells assessed as decrease in cell number after 72 hrs by WST assay; assay type: functional, cell-based
Mus musculus [10] = assay: Toxicity in CF1 mouse assessed as morphological alterations in duodenum at 5 to 20 ug/kg, ip qd for 5 days measured after 15 days; assay type: organism-based; conditions: in vivo, 360 h; procedure, shortened: as §1
HN12 = assay: Antiproliferative activity against human HN12 cells assessed as decrease in cell number at 1 nM after 72 hrs by hemocytometeric analysis; assay type: functional, cell-based
Procedure, shortened: (§5)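 Cells exposed to the test agent or isopropanol vehicle over 72 h, across 0.1–100 nM; proliferation expressed as percentage of vehicle. Experiments repeated at least three times per cell line; one-way ANOVA with Bonferroni post-test.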

LM3 = assay: Antiproliferative activity against mouse LM3 cells assessed as decrease in cell survival at 0.1 to 100 nM after 72 hrs by WST1 assay; assay type: functional, cell-based; procedure, shortened: as §5
Mus musculus [11] = assay: Hypercalcemic activity in CF1 mouse assessed as increase in plasma calcium level at 5 ug/kg, ip qd for 5 days measured after 96 hrs; assay type: functional, organism-based; procedure, shortened: as §4
T98G [12] = assay: Antiproliferative activity against human T98G cells assessed as decrease in cell number after 72 hrs by WST assay; assay type: functional, cell-based; procedure, shortened: as §5
HCT-116 = assay: Antiproliferative activity against human HCT116 cells assessed as decrease in cell survival at 0.1 to 100 nM after 72 hrs by WST1 assay; assay type: functional, cell-based; procedure, shortened: as §5
Mus musculus [13] = assay: Toxicity in CF1 mouse assessed as mortality at 5 ug/kg, ip qd for 5 days; assay type: organism-based; conditions: in vivo, 0.005 mg/kg, 120 h; procedure, shortened: as §3
Mus musculus [14] = assay: Toxicity in CF1 mouse assessed as mortality at 5 to 20 ug/kg, ip qd for 5 days; assay type: organism-based; conditions: in vivo, 120 h; procedure, shortened: as §3
[15] = Cmax in mouse at 5 ug/kg; assay type: ADME, organism-based; design: dose 5 ug/kg; conditions: in vivo, 0.005 mg/kg
[16] = AUC in mouse at 5 ug/kg; assay type: ADME, organism-based; conditions: plasma, 0.005 mg/kg
Mus musculus [17] = assay: Hypercalcemic activity in CF1 mouse assessed as increase in plasma calcium level at 5 to 20 ug/kg, ip qd for 5 days measured after 96 hrs; assay type: functional, organism-based; procedure, shortened: as §4

Compound: C=C1/C(=C\C=C2/CCC[C@]3(C)[C@@H]([C@H](C)CC#CP(=O)(OCC)OCC)CC[C@@H]23)C[C@@H](O)C[C@@H]1O
- Activity (Mus musculus [1]): Non-toxic
- Activity (Mus musculus [2]): Non-toxic
- Activity (Mus musculus [3]): Non-toxic
- Activity (T98G [4]): Active
- Activity (Mus musculus [5]): Non-toxic
- Activity (Mus musculus [6]): inactive
- Activity (T98G [7]): Active
- pIC50 [8]: 7.65
- pIC50 (SVEC vGPCR (Mouse)): 6.95
- pIC50 (T47D): 8.32
- pIC50 [9]: 8.77
- Activity (Mus musculus [10]): Non-toxic
- Activity (HN12): Active
- Activity (LM3): inactive
- Activity (Mus musculus [11]): inactive
- pIC50 (T98G [12]): 7.44
- Activity (HCT-116): inactive
- Activity (Mus musculus [13]): Non-toxic

Compound: C=C1/C(=C\C=C2/CCC[C@]3(C)[C@@H]([C@H](C)CCCC(C)(C)O)CC[C@@H]23)C[C@@H](O)C[C@@H]1O [CALCITRIOL]
- Activity (Mus musculus [14]): Toxic
- Cmax [15]: > 10 ng/mL
- AUC [16]: > 40 ng·h/mL
- Activity (Mus musculus [17]): Active
